Assay results published in ChEMBL document CHEMBL3244070, “Spiro[isobenzofuran-1(3H),4'-piperidines]. 3. Diuretic and antihypertensive properties of compounds containing a sulfur attached to nitrogen” (1978).
Calls of active or inactive are those of the source. The rule behind the calls is not given here.

Legend:
Rattus norvegicus [1] = experiment: Diuretic activity in acute sodium loaded Wistar rat assessed as sodium level in urine at 5 mg/kg, po measured for 0 to 5 hrs post drug dosing by flame photometer relative to urea; assay type: functional
Procedure, shortened: (§1)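 Female Wistar rats (150–200 g), fasted 16 h. Drug in 1% saline given orally at 15 mL/kg; animals kept in individual metabolic cages with water ad libitum. Urine collected 0–5 h. Each test had vehicle and urea (1000 mg/kg) groups. Na⁺ and K⁺ measured by flame photometry, Cl⁻ by chloride analyzer. Group means for volume and each ion expressed as a ratio to the urea group.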

Rattus norvegicus [2] = experiment: Diuretic activity in acute sodium loaded Wistar rat assessed as sodium level in urine at 2 mg/kg, po measured for 0 to 5 hrs post drug dosing by flame photometer relative to urea; assay type: functional; procedure, shortened: as §1
Rattus norvegicus [3] = experiment: Diuretic activity in acute sodium loaded Wistar rat assessed as chloride level in urine at 10 mg/kg, po measured for 0 to 5 hrs post drug dosing by chloride analyzer relative to urea; assay type: functional; procedure, shortened: as §1
Rattus norvegicus [4] = experiment: Diuretic activity in acute sodium loaded Wistar rat assessed as urine volume at 5 mg/kg, po measured for 0 to 5 hrs post drug dosing relative to urea; assay type: functional; procedure, shortened: as §1
Rattus norvegicus [5] = experiment: Diuretic activity in acute sodium loaded Wistar rat assessed as potassium level in urine at 5 mg/kg, po measured for 0 to 5 hrs post drug dosing by flame photometer relative to urea; assay type: functional; procedure, shortened: as §1
Rattus norvegicus [6] = experiment: Antihypertensive activity in spontaneous hypertensive rat assessed as drop in systolic blood pressure at 25 mg/kg, po administered at 0 hrs on days 1, 2 and 3 measured at 2 hrs after drug dose on day 3 by indirect tail-cuff method; assay type: functional, Artery
Procedure, shortened: (§2)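 Spontaneously hypertensive rats, tail-cuff (indirect) systolic pressure. Pairs of rats held in a wire basket, conditioned 20 min in a 40 °C incubator. Each reading is the mean of 3–5 determinations. Rats had 2-week training for baseline; those below 175 mmHg were excluded. Oral dosing at 0 h on days 1–3 in groups of six, read before dosing and 2 h after the day-3 dose; paired t test.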

Rattus norvegicus [7] = experiment: Diuretic activity in acute sodium loaded Wistar rat assessed as potassium level in urine at 2 mg/kg, po measured for 0 to 5 hrs post drug dosing by flame photometer relative to urea; assay type: functional; procedure, shortened: as §1
Rattus norvegicus [8] = experiment: Diuretic activity in acute sodium loaded Wistar rat assessed as chloride level in urine at 50 mg/kg, po measured for 0 to 5 hrs post drug dosing by chloride analyzer relative to urea; assay type: functional; procedure, shortened: as §1
Rattus norvegicus [9] = experiment: Diuretic activity in acute sodium loaded Wistar rat assessed as urine volume at 50 mg/kg, po measured for 0 to 5 hrs post drug dosing relative to urea; assay type: functional; procedure, shortened: as §1
Rattus norvegicus [10] = experiment: Hypotensive activity in DOCA rat at 25 to 50 mg/kg, po; assay type: functional, organism-based
Rattus norvegicus [11] = experiment: Diuretic activity in acute sodium loaded Wistar rat assessed as sodium level in urine at 10 mg/kg, po measured for 0 to 5 hrs post drug dosing by flame photometer relative to urea; assay type: functional; procedure, shortened: as §1
Mus musculus = experiment: Antidepressant activity in CD-1 mouse at 25 mg/kg, ip administered 30 mins prior to tetrabenazine challenge measured after 30 mins by tetrabenazine assay; assay type: functional, organism-based; parameters: dose 25 mg/kg
Rattus norvegicus [12] = experiment: Diuretic activity in acute sodium loaded Wistar rat assessed as sodium level in urine at 50 mg/kg, po measured for 0 to 5 hrs post drug dosing by flame photometer relative to urea; assay type: functional; procedure, shortened: as §1
Rattus norvegicus [13] = experiment: Diuretic activity in acute sodium loaded Wistar rat assessed as urine volume at 10 mg/kg, po measured for 0 to 5 hrs post drug dosing relative to urea; assay type: functional; procedure, shortened: as §1
Rhesus monkey = experiment: Diuretic activity in rhesus monkey at 10 to 20 mg/kg, po; assay type: functional, organism-based; conditions: Macaca mulatta, Urine
Rattus norvegicus [14] = experiment: Diuretic activity in acute sodium loaded Wistar rat assessed as chloride level in urine at 2 mg/kg, po measured for 0 to 5 hrs post drug dosing by chloride analyzer relative to urea; assay type: functional; procedure, shortened: as §1
Rattus norvegicus [15] = experiment: Diuretic activity in acute sodium loaded Wistar rat assessed as potassium level in urine at 10 mg/kg, po measured for 0 to 5 hrs post drug dosing by flame photometer relative to urea; assay type: functional; procedure, shortened: as §1
Canis familiaris [16] = experiment: Diuretic activity in dog at 20 mg/kg, iv; assay type: functional, organism-based; parameters: dose 20 mg/kg; conditions: Canis lupus familiaris, Urine
Rattus norvegicus [17] = experiment: Diuretic activity in acute sodium loaded Wistar rat assessed as sodium level in urine at 25 mg/kg, po measured for 0 to 5 hrs post drug dosing by flame photometer relative to urea; assay type: functional; procedure, shortened: as §1
Canis familiaris [18] = experiment: Antihypertensive activity in acute anesthetized dog at 10 mg/kg, iv; assay type: functional, organism-based; parameters: dose 10 mg/kg; conditions: Canis lupus familiaris
Rattus norvegicus [19] = experiment: Diuretic activity in acute sodium loaded Wistar rat assessed as potassium level in urine at 25 mg/kg, po measured for 0 to 5 hrs post drug dosing by flame photometer relative to urea; assay type: functional; procedure, shortened: as §1
Rattus norvegicus [20] = experiment: Diuretic activity in acute sodium loaded Wistar rat assessed as urine volume at 25 mg/kg, po measured for 0 to 5 hrs post drug dosing relative to urea; assay type: functional; procedure, shortened: as §1
Rattus norvegicus [21] = experiment: Antihypertensive activity in spontaneous hypertensive rat assessed as drop in systolic blood pressure at 50 mg/kg, po administered at 0 hrs on days 1, 2 and 3 measured at 2 hrs after drug dose on day 3 by indirect tail-cuff method; assay type: functional, Artery; procedure, shortened: as §2
Rattus norvegicus [22] = experiment: Diuretic activity in acute sodium loaded Wistar rat assessed as chloride level in urine at 5 mg/kg, po measured for 0 to 5 hrs post drug dosing by chloride analyzer relative to urea; assay type: functional; procedure, shortened: as §1
Rattus norvegicus [23] = experiment: Diuretic activity in acute sodium loaded Wistar rat assessed as potassium level in urine at 50 mg/kg, po measured for 0 to 5 hrs post drug dosing by flame photometer relative to urea; assay type: functional; procedure, shortened: as §1
Canis familiaris [24] = experiment: Diuretic activity in dog at 1 to 50 mg/kg, po; assay type: functional, organism-based; conditions: Canis lupus familiaris, Urine
Rattus norvegicus [25] = experiment: Diuretic activity in acute sodium loaded Wistar rat assessed as urine volume at 2 mg/kg, po measured for 0 to 5 hrs post drug dosing relative to urea; assay type: functional; procedure, shortened: as §1
Rattus norvegicus [26] = experiment: Antihypertensive activity in spontaneous hypertensive rat assessed as drop in systolic blood pressure at 10 mg/kg, po administered at 0 hrs on days 1, 2 and 3 measured at 2 hrs after drug dose on day 3 by indirect tail-cuff method; assay type: functional, Artery; procedure, shortened: as §2
Rattus norvegicus [27] = experiment: Diuretic activity in acute sodium loaded Wistar rat assessed as chloride level in urine at 25 mg/kg, po measured for 0 to 5 hrs post drug dosing by chloride analyzer relative to urea; assay type: functional; procedure, shortened: as §1
Rattus norvegicus [28] = experiment: Antihypertensive activity in spontaneous hypertensive rat assessed as drop in systolic blood pressure at 100 mg/kg, po administered at 0 hrs on days 1, 2 and 3 measured at 2 hrs after drug dose on day 3 by indirect tail-cuff method; assay type: functional, Artery; procedure, shortened: as §2

SMILES | Ratio (Rattus norvegicus [8]) | Ratio (Rattus norvegicus [9]) | Activity (Mus musculus) | Ratio (Rattus norvegicus [12]) | Ratio (Rattus norvegicus [17]) | Ratio (Rattus norvegicus [19]) | Ratio (Rattus norvegicus [20]) | Activity (Rattus norvegicus [21]) [mmHg] | Ratio (Rattus norvegicus [23]) | other results
c1ccc(SN2CCC3(CC2)OC(c2ccccc2)c2ccccc23)cc1 (stereo not given) | 1.85 | 1.71 | inactive | 1.83 | 2.5 | 1.2 | 2.2 | 66 | 0.97 | Ratio (Rattus norvegicus [1]): 1.31; Ratio (Rattus norvegicus [2]): 1.2; Ratio (Rattus norvegicus [3]): 1.62; Ratio (Rattus norvegicus [4]): 1.2; Ratio (Rattus norvegicus [5]): 0.86; Activity (Rattus norvegicus [6]): 44 mmHg; Ratio (Rattus norvegicus [7]): 0.74; Activity (Rattus norvegicus [10]): Active; Ratio (Rattus norvegicus [11]): 1.69; Ratio (Rattus norvegicus [13]): 1.49; Activity (Rhesus monkey): inactive; Ratio (Rattus norvegicus [14]): 1.19; Ratio (Rattus norvegicus [15]): 0.94; Activity (Canis familiaris [16]): inactive; Activity (Canis familiaris [18]): inactive; Ratio (Rattus norvegicus [22]): 1.43; Activity (Canis familiaris [24]): inactive; Ratio (Rattus norvegicus [25]): 1
COc1ccc(SN2CCC3(CC2)OC(c2ccccc2)c2ccccc23)cc1 (stereo not given) | 1.47 | 1.47 | inactive | 1.78 | 0.97 | 0.84 | 1.4 | 14 | 0.8 | –
N=C(N)NCCN1CCCCCCC1 [GUANETHIDINE] | – | – | – | – | – | – | – | – | – | Activity (Rattus norvegicus [26]): 34 mmHg
NS(=O)(=O)c1cc2c(cc1Cl)N=CNS2(=O)=O [CHLOROTHIAZIDE] | – | 1.6 | – | 2.2 | – | – | – | – | 1.1 | –
[O-][S+](c1ccccc1)N1CCC2(CC1)OC(c1ccccc1)c1ccccc12 (stereo not given) | – | 1.74 | inactive | 2.2 | 1.22 | 0.68 | 0.81 | – | 1 | Ratio (Rattus norvegicus [27]): 1.18; Activity (Rattus norvegicus [28]): 22 mmHg
O=[N+]([O-])c1ccc(SN2CCC3(CC2)OC(c2ccccc2)c2ccccc23)cc1 (stereo not given) | 2.3 | 1.73 | inactive | 2.41 | 0.76 | 0.58 | 0.59 | – | 1.2 | Ratio (Rattus norvegicus [27]): 0.75; Activity (Rattus norvegicus [6]): 9 mmHg
O=S(=O)(c1ccccc1)N1CCC2(CC1)OC(c1ccccc1)c1ccccc12 (stereo not given) | 0.79 | 0.63 | inactive | 0.7 | – | – | – | 13 | 0.57 | –
